Experiments:
Type in all cases: functional
[1] = In vitro inhibition of Arachidonic acid (100 uM) induced platelet aggregatory activity.
[2] = In vitro inhibition of Collagen (10 ug/mL) induced platelet aggregatory activity
In short: (§1)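 Platelets were preincubated with test agent or vehicle (DMSO 0.5%) at 37 °C for 3 min before the inducer was added, and aggregation was then followed. Aspirin served as the positive control. IC50 values are reported as means ± SE (n=3).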

[3] = Percentage inhibition against platelet activating factor (2 ng/mL) induced platelet aggregatory activity
[4] = Percentage inhibition against thrombin induced platelet aggregatory activity; set-up: concentration or dose not given beside the values
[5] = Inhibitory concentration required against Arachidonic acid (100 uM) induced platelet aggregatory activity; in short: as §1
[6] = In vitro inhibition of Collagen (10 ug/mL) induced platelet aggregatory activity.
[7] = Percentage inhibition against Platelet activating factor (2 ng/mL) induced platelet aggregatory activity

Row | SMILES | IC50 [5] [µM] | IC50 [6] [µM] | IC50 [7] [µM] | Inhibition [1] [%] | Inhibition [2] [%] | Inhibition [3] [%] | Inhibition [4] [%]
1 | COc1cc2ccnc(C(=O)c3ccc(Br)cc3)c2cc1OC |  |  |  | 22 | 36 | 44 | 5
2 | COc1cc2c(cc1OC)C(C(=O)c1ccccc1OC)=NCC2 |  |  |  | 21 | 18 | 26 | 8
3 | COc1cc2c(cc1OC)C(C(=O)c1ccc(Br)cc1)=NCC2 |  |  |  | 6 | 20 | 10 | 4
4 | COc1cc2ccnc(Cc3ccc(Cl)cc3)c2cc1OC | 51.3 | 32.7 |  |  |  | 26 | 28
5 | COc1cc2ccnc(Cc3ccc(Br)cc3)c2cc1OC | 94 | 55.6 |  |  |  | 8 | 11
6 | COc1ccc(C(O)c2nccc3cc(OC)c(OC)cc23)cc1 (stereo unspecified) |  | 58.9 |  | 44 |  | 18 | 9
7 | COc1cc2ccnc(C(=O)c3ccccc3Br)c2cc1OC |  | 77.3 |  | 49 |  | 25 | 6
8 | COc1cc2c(cc1OC)C(C(=O)c1cccc(Cl)c1)=NCC2 |  |  |  | 25 | 35 | 32 | 3
9 | COc1cc2ccnc(C(=O)c3ccccc3OC)c2cc1OC |  |  |  | 50 | 39 | 35 | 1
10 | COc1cccc(Cc2nccc3cc(OC)c(OC)cc23)c1 |  |  |  | 39 | 46 | 12 | 5
11 | COc1cccc(C(=O)C2=NCCc3cc(OC)c(OC)cc32)c1 |  |  |  | 48 | 31 | 15 | 14
12 | COc1cc2c(cc1OC)C(C(=O)c1cccc(Br)c1)=NCC2 |  | 74.5 | 75.8 | 23 |  |  | 4
13 | COc1cc2ccnc(Cc3cccc(Br)c3)c2cc1OC | 68.8 | 48.9 |  |  |  | 23 | 8
14 | COc1cc2ccnc(C(=O)c3cccc(Cl)c3)c2cc1OC |  | 72.6 |  | 35 |  | 47 | 4
15 | COc1cc2ccnc(Cc3ccccc3Cl)c2cc1OC |  | 72.3 |  | 34 |  | 13 | 8
16 | COc1cc2ccnc(C(=O)c3cccc(Br)c3)c2cc1OC |  | 69 | 85 | 35 |  |  | 5

The remaining compounds from weak to strong by IC50 [6], led by results:

Row | IC50 [5] [µM] | IC50 [6] [µM] | IC50 [7] [µM] | SMILES | Inhibition [1] [%] | Inhibition [2] [%] | Inhibition [3] [%] | Inhibition [4] [%]
17 |  | 99.2 |  | COc1cc2ccnc(Cc3ccccc3Br)c2cc1OC | 46 |  | 8 | 7
18 |  | 97 | 64.7 | COc1ccc(C(=O)c2nccc3cc(OC)c(OC)cc23)cc1 | 20 |  |  | 4
19 |  | 89.2 |  | COc1cc2ccnc(C(=O)c3ccc(Cl)cc3)c2cc1OC | 11 |  |  | 9
20 |  | 88.1 |  | COc1cc2c(cc1OC)C(C(=O)c1ccccc1Cl)=NCC2 | 27 |  | 20 | 9
21 |  | 87 |  | COc1ccc(C(=O)C2=NCCc3cc(OC)c(OC)cc32)cc1 | 19 |  | 41 | 10
22 | 90.2 | 73.6 |  | COc1cc2ccnc(Cc3cccc(Cl)c3)c2cc1OC |  |  | 11 | 18
23 |  | 66.1 |  | COc1cc2c(cc1OC)C(C(=O)c1ccc(Cl)cc1)=NCC2 | 48 |  | 22 | 18
24 | 77.1 | 52.1 | 82 | COc1cc2ccnc(C(=O)c3ccccc3Cl)c2cc1OC |  |  |  | 30
25 | 66.2 | 51.2 |  | COc1ccccc1Cc1nccc2cc(OC)c(OC)cc12 |  |  | 20 | 8
26 | 37.7 | 39.1 | 73 | COc1cccc(C(=O)c2nccc3cc(OC)c(OC)cc23)c1 |  |  |  | 46
27 | 59.2 | 36.7 |  | COc1ccc(Cc2nccc3cc(OC)c(OC)cc23)cc1 |  |  | 52 | 26
28 | 34.6 | 34.9 |  | CC(=O)Oc1ccccc1C(=O)O [ASPIRIN] |  |  | 2 | 81
